Results on three compounds are retold here after ChEMBL document CHEMBL4017523, “Computer-Aided Identification and Lead Optimization of Dual Murine Double Minute 2 and 4 Binders: Structure-Activity Relationship Studies and Pharmacological Activity” (J Med Chem, 2017).

Activity calls are given as the source filed them. No cut-off for these calls is given here.

Assay [1] concerns SH-SY5Y. The experiment in a line: Antiproliferative activity against human SH-SY5Y cells at 1 uM after 24 hrs in presence of […] by MTS assay relative to control. Type of assay: functional. The method, boiled down: (§1)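 Cells treated for 24 h, either alone or combined with reference MDM2 inhibitor (1 μM) and/or MDM4 inhibitor (1 μM). Drug medium then swapped for fresh medium and growth continued before MTS read-out. Data given as percent of untreated control set to 100% (mean ± SEM, N = 3).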

In assay [2] the test system is U-87 MG. The experiment in a line: Antiproliferative activity against human U87MG cells at 1 uM after 24 hrs by MTS assay. Type of assay: functional, cell-based. The settings on record: U-87MG ATCC. An outline of the steps:
as §1
(Formazan colour is commonly taken as a measure of viable cells.)

Assay [3] relates to SH-SY5Y. The experiment in a line: Antiproliferative activity against human SH-SY5Y cells at 1 nM to 100 uM after 72 hrs by neutral red dye-based assay. Type of assay: functional, cell-based. An outline of the steps: (§2)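 Cells exposed to DMSO control or test agent at 1 nM to 100 μM for 72 h. Drug medium replaced, then 0.33% neutral red solution added at 10% of medium volume for 2 h at 37 °C. After PBS rinse, dye extracted with 1% glacial acetic acid/50% ethanol in PBS with 10 min shaking. Absorbance read at 540 nm.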

Assay [4] concerns SH-SY5Y. The experiment in a line: Antiproliferative activity against human SH-SY5Y derived cancer stem cells after 7 days by MTS assay. Type of assay: functional, cell-based. The method, boiled down: (§3)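 Cancer stem cells isolated by culturing 2.5 × 10^6 tumor cells without serum in NSC medium for 7 days. Treated with test agent (100 nM–10 μM) for 7 days, drug-containing medium renewed every 3 days. Proliferation measured by MTS and expressed as percent of control (mean ± SEM, N = 3).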

In assay [5] the test system is SH-SY5Y. The experiment in a line: Antiproliferative activity against human SH-SY5Y cells after 24 hrs by MTS assay.
In assay [6] the test system is SH-SY5Y. The experiment in a line: cells. The following applies: Homo sapiens, 24 h, read-out: Activity.
Assay [7] deals with U-87 MG. The experiment in a line: Antiproliferative activity against human U87MG derived cancer stem cells after 7 days by MTS assay. Type of assay: functional, cell-based. The following applies: U-87MG ATCC. An outline of the steps:
as §3

The test system of assay [8] is U-87 MG. The experiment in a line: Antiproliferative activity against human U87MG cells at 1 nM to 100 uM after 72 hrs by neutral red dye-based assay. It is filed as functional, cell-based. The following applies: U-87MG ATCC. An outline of the steps:
as §2

Assay [9] has as its target T1, Protein Mdm4 (Homo sapiens) (UniProt O15151).
T1 sequence (whole entry): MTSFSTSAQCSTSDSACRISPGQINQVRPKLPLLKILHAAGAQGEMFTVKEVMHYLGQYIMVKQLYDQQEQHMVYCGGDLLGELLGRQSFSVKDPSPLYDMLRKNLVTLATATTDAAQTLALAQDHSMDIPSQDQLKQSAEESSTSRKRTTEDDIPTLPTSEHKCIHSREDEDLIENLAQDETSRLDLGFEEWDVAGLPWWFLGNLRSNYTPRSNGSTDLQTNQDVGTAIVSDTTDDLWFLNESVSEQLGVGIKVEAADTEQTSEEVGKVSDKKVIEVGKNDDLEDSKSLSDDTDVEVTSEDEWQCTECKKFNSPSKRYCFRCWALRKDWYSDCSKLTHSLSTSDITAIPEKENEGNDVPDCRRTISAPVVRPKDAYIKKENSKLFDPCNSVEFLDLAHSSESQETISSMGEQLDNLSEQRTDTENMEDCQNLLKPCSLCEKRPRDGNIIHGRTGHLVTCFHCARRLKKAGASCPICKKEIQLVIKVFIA
The experiment in a line: Inhibition of MDM4 in human SH-SY5Y cells assessed as increase in p21 mRNA levels at 1 uM after 24 hrs by RT-qPCR analysis. Type of assay: cell-based. An outline of the steps: (§4)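 Cells incubated 24 h with agents at 1 μM, alone or combined with MDM2 inhibitor. RNA extracted and MDM2, PUMA and p21 transcripts quantified by real-time RT-PCR. Results reported as fold change versus control (mean ± SEM, N = 3).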

Assay [10] relates to SH-SY5Y. The experiment in a line: Antiproliferative activity against human SH-SY5Y cells at 1 uM after 24 hrs in presence of Nutlin-3 by MTS assay relative to control. Type of assay: functional. The method, boiled down: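 Cells were exposed to compound for 24 h, alone or with 1 μM MDM2 inhibitor. Drug medium was then replaced with fresh medium, and cells grew for a further 3 days before the MTS read-out. Values are % of control (100%), mean ± SEM, N=3. For SH-SY5Y, IC50 came from a sigmoid dose-response fit.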

Assay [11] has as its target T1, Protein Mdm4 (Homo sapiens). The experiment in a line: Inhibition of MDM4 in human SH-SY5Y cells assessed as increase in MDM2 mRNA levels at 1 uM after 24 hrs by RT-qPCR analysis. It is filed as cell-based. The method, boiled down:
as §4
On the technique in general: In qPCR the cycle at which signal appears reflects the starting amount.

Assay [12] shares this target. The experiment in a line: Inhibition of MDM4 in human SH-SY5Y cells assessed as accumulation of p53 at 1 uM after 24 hrs by Western blot analysis. Type of assay: cell-based. An outline of the steps:
(§5)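 Cells treated 24 h with DMSO control or agents at 1 μM, alone or combined with 1 μM MDM2 inhibitor. Cells lysed in RIPA buffer and run on 8.5% SDS-PAGE. Blots probed overnight at 4 °C with anti-p53 (1:200), using GAPDH as loading control. Bands quantified by densitometry as percent OD versus control (mean ± SEM, N = 2).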
For orientation: In western blotting, separated proteins are transferred to a membrane and probed.

Assay [13] shares this target. The experiment in a line: Inhibition of MDM4 in human SH-SY5Y cells assessed as increase in PUMA mRNA levels at 1 uM after 24 hrs in presence of Nutlin-3 by RT-qPCR analysis. It is filed as cell-based. The method, boiled down:
as §4

Assay [14] shares this target. The experiment in a line: Inhibition of MDM4 in human SH-SY5Y cells assessed as increase in p21 mRNA levels at 1 uM after 24 hrs in presence of Nutlin-3 by RT-qPCR analysis. It is filed as cell-based. An outline of the steps: as §4
The target of assay [15] is E3 ubiquitin-protein ligase Mdm2 (Homo sapiens, UniProt Q00987). The experiment in a line: Inhibition of MDM2 in human U87MG cells assessed as reduction in MDM2 interaction with p53 after 10 mins by quantitative sandwich immune-enzymatic assay. Type of assay: cell-based.
E3 ubiquitin-protein ligase Mdm2, sequence (Q00987 whole entry): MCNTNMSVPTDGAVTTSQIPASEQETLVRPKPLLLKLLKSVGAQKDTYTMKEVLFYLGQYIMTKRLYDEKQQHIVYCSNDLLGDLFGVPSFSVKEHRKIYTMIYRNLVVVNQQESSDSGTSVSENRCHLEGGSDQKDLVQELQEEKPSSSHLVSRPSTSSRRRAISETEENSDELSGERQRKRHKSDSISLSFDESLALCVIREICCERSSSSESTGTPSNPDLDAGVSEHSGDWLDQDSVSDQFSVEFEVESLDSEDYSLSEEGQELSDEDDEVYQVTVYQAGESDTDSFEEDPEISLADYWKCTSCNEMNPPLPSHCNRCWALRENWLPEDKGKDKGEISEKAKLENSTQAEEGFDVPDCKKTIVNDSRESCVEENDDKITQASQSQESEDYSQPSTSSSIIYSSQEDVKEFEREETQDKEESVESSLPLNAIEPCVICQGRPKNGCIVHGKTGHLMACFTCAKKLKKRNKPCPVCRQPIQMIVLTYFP
Assay [16] has as its target T1, Protein Mdm4 (Homo sapiens). The experiment in a line: Inhibition of MDM4 in human SH-SY5Y cells assessed as increase in PUMA mRNA levels at 1 uM after 24 hrs by RT-qPCR analysis. It is filed as cell-based. An outline of the steps:
as §4

Assay [17] shares this target. The experiment in a line: Inhibition of MDM4 in human SH-SY5Y cells assessed as accumulation of p53 at 1 uM after 24 hrs in presence of Nutlin-3 by Western blot analysis. Type of assay: cell-based. An outline of the steps:
as §5

Assay [18] addresses T2, Protein Mdm4 (Homo sapiens, UniProt O15151).
T2 sequence (O15151 whole entry): T1 sequence (whole entry)
The experiment in a line: Inhibition of MDM4 in human SH-SY5Y cells assessed as reduction in MDM4 interaction with p53 after 10 mins by quantitative sandwich immune-enzymatic assay. It is filed as cell-based.

`COc1ccc(C2=N[C@H](c3ccc(Cl)cc3)[C@H](c3ccc(Cl)cc3)N2C(=O)N2CCNC(=O)C2)c(OC(C)C)c1`: the Activity in [1] is given as 47.1%. Besides, the outcome in assay [2] was Active.

As for `O=C(CC(c1ccccc1)c1ccccc1)N[C@@H](Cc1ccc(OCCCNc2ccccn2)cc1)C(=O)O`, the result in assay [3] and in assay [8] was Active. Also, the Activity result in assay [4] and in assay [7] was “Dose-dependent effect” each time. Besides, half-maximal inhibition in assay [5] (IC50) required 356 nM. The viability at 1 µM in [6] was 62.4%.

On to `CCOc1cc(/C=C2\C(=O)N(c3ccccc3)N=C2C)cc(Cl)c1OCC(=O)OC`, for which the inhibition entry in assay [9] and in assay [16] was “inactive” in each case. Further, in [10], the Activity worked out at 47.1%. In addition, the inhibition result in [11], in assay [12], in assay [13], in assay [14] and in assay [17] was “Active” each time. Besides, the outcome in assay [2] was inactive. The IC50 in assay [15] is greater than 1000 nM; in assay [18] it was 847 nM.

As a reminder, the IC50 is the concentration that inhibits the measured activity by half.
